According to ChEMBL document CHEMBL1156237, “Antiviral activity of benzimidazole derivatives. II. Antiviral activity of 2-phenylbenzimidazole derivatives” (Bioorg Med Chem, 2010):
Calls of active or inactive are those of the source.

How the values were obtained:
Coxsackievirus B2 = assay: Antiviral activity against Human coxsackievirus B2 Ohio-1 infected in african green monkey Vero cells after 3 days by plaque reduction assay; format: functional, organism-based, Coxsackievirus B2 (strain Ohio-1); conditions: Enterovirus B, Vero, 72 h
Outline: (§1)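 Plaque reduction assay. Vero 76 cells at 2 × 10^5/well, grown overnight to confluence in D-MEM with 10% FBS. Infected 2 h with 50–100 PFU/well, unadsorbed virus removed. Overlay of D-MEM with 1% inactivated FBS and 0.75% methylcellulose, with or without serial compound dilutions. Incubated at 37 °C for 3 days (HSV-1 KOS, CVB-2 Ohio-1) or 5 days (RSV A2). Fixed and stained with crystal violet in 50% ethanol; plaques counted; EC50 by linear regression.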

[1] = system: Vesicular stomatitis virus; assay: Antiviral activity against VSV Indiana lab infected in african green monkey Vero cells after 2 days by plaque reduction assay; format: functional, organism-based
[2] = Cytotoxicity against human MT4 cells after 96 hrs by MTT assay; format: cell-based; conditions: MT4 cells
Outline: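 Exponentially growing MT-4 cells at 1 × 10^5 cells/mL in RPMI-1640 with 10% FCS, exposed to serial compound dilutions at 37 °C, 5% CO2. Viability by MTT after 96 h; CC50 is the concentration reducing viability of mock-infected cells by 50%.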

[3] = Cytotoxicity against african green monkey Vero cells; format: cell-based; conditions: chlorocebus sabaeus
Outline: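 Vero 76 monolayers exposed to serial compound dilutions, run in parallel on the same 24-well plates as the plaque-reduction assays. CC50 is the concentration reducing viability of mock-infected cells by 50%.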

[4] = system: Human immunodeficiency virus 1; assay: Antiviral activity against HIV1 3B infected in human MT4 cells assessed as protection from virus-induced cytopathogenicity after 4 days by MTT method; format: functional, organism-based
Outline: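 MT-4 cells, 1 × 10^4/well in RPMI with or without serial compound dilutions, infected with HIV-1 IIIB, 100 CCID50 (m.o.i. 0.01). Protection from virus-induced cytopathogenicity read by MTT.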

[5] = Selectivity index, ratio of CC50 for human MT4 cells to EC50 for Human coxsackievirus B2 Ohio-1; format: toxicity, cell-based; conditions: read-out: Ratio CC50/EC50
[6] = system: Bovine viral diarrhea virus 1; assay: Antiviral activity against Bovine viral diarrhea virus NADL infected in MDBK cells assessed as protection from virus-induced cytopathogenicity after 3 to 4 days by MTT method; format: functional, organism-based, Bovine viral diarrhea virus 1-NADL; conditions: Bovine viral diarrhea virus isolates and strains, MDBK
Outline: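 Cytopathogenicity protection assay. MDBK cells at 3 × 10^4/well, grown overnight to confluence. Infected with BVDV NADL at m.o.i. 0.01 in MEM-E with 0.5% inactivated FBS, 1 mM Na pyruvate and 1% kanamycin. Serial compound dilutions added after 1 h. After 3–4 days at 37 °C, viability read by MTT; EC50 is the concentration giving 50% protection.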

[7] = Cytotoxicity against MDBK cells after 48 to 96 hrs by MTT assay; format: cell-based, Bos taurus; conditions: cattle, MDBK cells
Outline: (§2)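 Cell seeding: MDBK at 6 × 10^5 cells/mL in MEM-E with 10% horse serum and 1 mM Na pyruvate; BHK at 1 × 10^6 cells/mL in MEM-E with 10% FBS. Serial compound dilutions, 37 °C, 5% CO2. Viability of mock-infected cells by MTT after 48–96 h; CC50 is the concentration reducing viability by 50%.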

[8] = Cytotoxicity against BHK cells after 48 to 96 hrs by MTT assay; format: cell-based, Mesocricetus auratus; conditions: hamster; outline: as §2
Poliovirus 1 = assay: Antiviral activity against Polio virus type1 Sabin strain Chat infected in african green monkey Vero cells after 2 days by plaque reduction assay; format: functional, organism-based, Human poliovirus 1 strain Sabin; conditions: Enterovirus C, 48 h
Human alphaherpesvirus 1 = assay: Antiviral activity against HSV1 KOS infected in african green monkey Vero cells after 3 days by plaque reduction assay; format: functional, organism-based; conditions: Human alphaherpesvirus 1, KOS, 72 h; outline: as §1
Yellow fever virus = assay: Antiviral activity against Yellow fever virus 17D infected in BHK cells assessed as protection from virus-induced cytopathogenicity after 3 to 4 days by MTT method; format: functional, organism-based
[9] = system: Respiratory syncytial virus; assay: Antiviral activity against RSV A2 infected in african green monkey Vero cells after 5 days by plaque reduction assay; format: functional, organism-based; conditions: for EC50: human respiratory syncytial virus, A2, Vero, 120 h; outline: as §1
[10] = Selectivity index, ratio of CC50 for african green monkey Vero cells to EC50 for Human coxsackievirus B2 Ohio-1; format: toxicity, cell-based; conditions: read-out: Ratio CC50/EC50
Vaccinia virus = assay: Antiviral activity against Vaccinia virus Elstree-Lister infected in african green monkey Vero cells after 3 days by plaque reduction assay; format: functional, organism-based; conditions: Orthopoxvirus vaccinia; for EC50: 72 h
[11] = Selectivity index, ratio of CC50 for MDBK cells to EC50 for Bovine viral diarrhea virus NADL; format: toxicity, cell-based; conditions: cattle, read-out: Ratio CC50/EC50
[12] = Selectivity index, ratio of CC50 for human MT4 cells to EC50 for Bovine viral diarrhea virus NADL; format: toxicity, cell-based; conditions: read-out: Ratio CC50/EC50
[13] = system: Mammalian orthoreovirus 1; assay: Antiviral activity against Reovirus 1 3651 infected in BHK21 cells assessed as protection from virus-induced cytopathogenicity after 3 to 4 days by MTT method; format: functional, organism-based; conditions: BHK-21
[14] = Inhibition of Bovine viral diarrhea virus NADL NS5B Cdelta24 RNA dependent RNA polymerase expressed in Escherichia coli after 30 mins by fluorescence assay; parameters: species or system Bovine viral diarrhea virus 1-NADL
Outline: (§3)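 N-His-tagged NS5B from E. coli Rosetta2(DE3)pLysS (BVDV C-terminal Δ24; HCV1b Δ21), Ni-NTA purified, 500–600 ng per 20 µL reaction. Template 10 µg/mL poly(rC), primer 0.1 µg/mL oligo(rG)12, substrate 80 µM GTP; 20 mM Tris pH 7.0, 0.5 mM MnCl2 or 5 mM MgCl2, 5% DMSO. Enzyme pre-incubated with drug 30 min at room temperature.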

Hepatitis C virus [15] = assay: Inhibition of HCV 1b NS5B Cdelta21 RNA dependent RNA polymerase expressed in Escherichia coli after 30 mins by fluorescence assay; format: functional, Hepatitis C virus subtype 1b; conditions: 0.5 h; outline: as §3
[16] = Cytotoxicity against human HuH7 cells after 72 hrs; format: cell-based, Huh-7
Outline: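 GS4.1 replicon cells treated as in the replicon assay (twofold dilutions up to 75 µM, 72 h). Viability by CellTiter 96 AQueous One Solution; CC50 from % cytotoxicity versus concentration.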

Hepatitis C virus [17] = assay: Antiviral activity against HCV Con1 expressed in human HuH7 cells assessed as NS4A expression after 72 hrs by ELISA-based replicon assay; format: functional, organism-based, Hepacivirus hominis; conditions: isolate Con1, Huh-7, 72 h
Outline: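 GS4.1 cells (Huh-7 carrying HCV Con1 subgenomic replicon) at 7.5 × 10^3/well. Ten twofold compound dilutions (top 75 µM), 0.5% DMSO, 72 h at 37 °C; replicon-free Huh-7 as negative control. NS4A measured by ELISA with anti-NS4A mAb A-236, peroxidase secondary and o-phenylenediamine, absorbance 492 nm. EC50 by four-parameter sigmoidal fit.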

| SMILES | EC50 (Coxsackievirus B2) [µM] | Activity [1] | CC50 at 96 h [2] [µM] | CC50 [3] [µM] | Activity [4] | selectivity ratio [5] | EC50 [6] [nM] | CC50 [7] [µM] | CC50 [8] [µM] | EC50 (Poliovirus 1) [µM] | EC50 (Human alphaherpesvirus 1) [µM] | EC50 (Yellow fever virus) [µM] | EC50 [9] [µM] | selectivity ratio [10] | selectivity ratio [11] | selectivity ratio [12] | other results |
| --- | --- | --- | --- | --- | --- | --- | --- | --- | --- | --- | --- | --- | --- | --- | --- | --- | --- |
| COc1cc(OC)cc(-c2nc3cc(C(F)(F)F)ccc3[nH]2)c1 | 3 | inactive | 19 | > 100 | inactive | 6.3 | > 100000 | > 100 | > 100 | > 100 | > 100 | > 100 | 10 | > 33 |  |  | EC50 (Vaccinia virus): > 100 µM |
| CC(=O)Nc1ccc(-c2nc3cc(C(F)(F)F)ccc3[nH]2)cc1 | 3 | inactive | 19 | 50 | inactive | 6.3 | 1300 | 50 | 53 | 16 | 7 | > 53 |  | 17 | 39 | 15 |  |
| Nc1ccc(-c2nc3cc(Cl)c(Cl)cc3[nH]2)cc1 | 11 | inactive | 17 | ≥ 100 | inactive |  | 1000 | 7.5 | 30 | > 100 | 28 | > 30 | 10 |  | 7.5 | 17 |  |
| CC(=O)Nc1ccc(-c2nc3cc(C(F)(F)F)ccc3n2C)cc1 | 2.5 | inactive | 15 | > 100 | inactive | 6 | > 46000 | 46 | > 100 | 14 | 49 | > 100 |  | > 40 |  |  | Activity [13]: inactive; Activity [9]: inactive; Activity (Vaccinia virus): inactive |
| COc1cccc(-c2nc3cc(C(F)(F)F)ccc3[nH]2)c1 | 4 | inactive | 19 | > 100 | inactive | 4.8 | > 28000 | 28 | 90 | > 100 | 12 | > 90 | 7 | > 25 |  |  | EC50 (Vaccinia virus): > 100 µM |
| Nc1ccc(-c2nc3cc([N+](=O)[O-])ccc3[nH]2)cc1 | > 100 | inactive | 100 | > 100 | inactive |  | 1500 | 79 | > 100 | > 100 | > 100 | > 100 |  |  | 53 | 67 | IC50 [14]: 18 µM; IC50 (Hepatitis C virus [15]): 33 µM |
| CCC(=O)Nc1ccc(-c2nc3cc(C(F)(F)F)ccc3[nH]2)cc1 | 4 | inactive | ≥ 100 | > 100 | inactive | ≥ 25 | > 100000 | > 100 | 100 | > 100 | > 100 | > 100 |  | > 25 |  |  |  |
| CC(=O)Nc1ccc(-c2nc3cc(Cl)c(Cl)cc3[nH]2)cc1 | > 100 | inactive | > 100 | > 100 | inactive |  | 1000 | 58 | > 100 | > 100 | > 100 | > 100 |  |  | 58 | > 100 | IC50 [14]: 3 µM; CC50 at 72 h [16]: > 75 µM; EC50 (Hepatitis C virus [17]): 32 µM; IC50 (Hepatitis C virus [15]): 5 µM |
| O=C(CN1CCCC1)Nc1ccc(-c2nc3cc(Cl)c(Cl)cc3[nH]2)cc1 | 1.5 | inactive | 8 | > 100 | inactive | 5.3 | 2500 | 16 | 64 | 25 | > 100 | > 64 |  | > 67 |  |  |  |
